Results filed as inconclusive are left out.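 The calls were made as follows, unless noted: active = viability at or below 27.92% in each of two runs, the all-compound median minus 4 SD; inconclusive = no clear call, values can overlap the other calls; inactive = the rest.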
Assays:
[1] = S. cerevisiae growth inhibition in permissive medium (OD615), pilot counter-assay for S. cerevisiae lifespan shortening project, permissive growth control (AID 705;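 active = growth inhibition above 25% in both replicates, a cutoff set 3 SD above the mean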); conditions: OD615, 24 h, at 10 µM, hits give high values
Outline: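 assay system = Saccharomyces cerevisiae strain carrying genetically modified DeaD replicative-lifespan system | medium = SC raffinose/galactose permissive medium | dosing = 10 µM single dose, 0.25% DMSO | schedule = 24 h compound exposure at 30 °C after 4 h pre-growth | measured by = OD at 615 nm | read-out basis = growth inhibition from lowered OD615 after 24 h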

[2] = S. cerevisiae growth inhibition in restrictive medium, OD615, pilot screen, restrictive growth control, yeast lifespan reduction project (AID 706;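 active = growth inhibition above a set limit, 3 SD over mean compound inhibition, in both replicates, cut at about 43% in these data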;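 also: modified DeaD lifespan yeast strain shifted to restrictive glucose medium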); conditions: OD615, 48 h, at 10 µM, hits give high values
Outline: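 Buffer or medium: CSMM-D glucose medium. Material: genetically modified Saccharomyces cerevisiae, DeaD replicative lifespan assay strain. Times: 48 h compound exposure at 30 °C. Measured by: optical density at 615 nm.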

[3] = doxorubicin toxicity protection in MRP-1 cells – H69AR cells, CellTiter-Glo, duplicate, MRP-1 activator project, pilot screen (AID 807;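 active = viability increase at or above a cutoff of the median across tested compounds plus 3 SD, cut at about 8.5% in these data, passing the limit was not always enough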;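 also: compound pretreatment 18-22 h then 72 h combined with doxorubicin; 0% = doxorubicin alone and 100% = vehicle without doxorubicin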); conditions: H69AR viability with doxorubicin, CellTiter-Glo luminescence; at 10 µM; hits give high values
[4] = viability of HCT116 without oncogenic beta-catenin – human colon tumor cells, pilot screen (AID 823;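 active = cell viability at or below a set limit in both duplicate runs, the limit being the all-compound median minus 4 SD, cut at about 23% in these data, passing the limit was not always enough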;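 also: 0% = wells killed by 20 µM Hyamine and 100% = untreated DMSO cell wells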); conditions: HCT116 beta-catenin knockout viability, CellTiter-Glo, 60 h; at 10 µM; hits give low values
[5] = viability of PTEN-null HCT116 cells – cell-based, HCT116 clonal line, CellTiter-Glo, pilot screen (AID 824); conditions: HCT116 PTEN-deleted viability, 60 h, at 10 µM, hits give low values;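 also: 0% = 20 µM Hyamine control and 100% = vehicle cell control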
[6] = RAM pathway blockade in budding yeast – dse1pr::URA3 reporter, 5-FOA selection, pilot screen (AID 869;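 active = inhibition over a set limit, the all-compound mean plus 3 SD, in both replicate runs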;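 also: 0% = DMSO wells with no growth and 100% = 10 µM 1-NA-PP1 with full growth; RAM network block rescues cells from 5-FOA so hits raise OD615 growth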); conditions: S. cerevisiae dse1pr::URA3 5-FOA growth, OD615, 2 d; at 10 µM; hits give high values; strain carries analog-sensitive mutant Cbk1 kinase
[7] = RAM signaling pathway blockade in yeast – S. cerevisiae, Pdr1DBD-CYC8 efflux-inhibited sensitized strain, primary screen (AID 1298;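 active = RAM network inhibition above 8.4% in each of two replicates, 3 SD over the compound average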;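 also: 0% = DMSO untreated cells without growth and 100% = 10 µM 1-NA-PP1 full growth; higher means more yeast growth rescued from 5-FOA killing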); conditions: S. cerevisiae cbk1-as DSE1-URA3 strain, 5-FOA growth OD615, 2 d; at 50 µM; hits give high values

COc1ccccc1NC(=O)CSc1nc(O)cc(=O)n1-c1ccccc1OC
inactive: growth inhibition [1] -0.915% | growth inhibition [2] -0.015% | viability increase [3] 0.76% | viability [4] 100% | viability [5] 100% | inhibition [6] 0.485% | RAM network inhibition [7] 3.1%

Cc1cc(OCc2ccc(F)cc2)nc(-c2ccccc2O)n1
inactive: growth inhibition [1] -0.25% | growth inhibition [2] -3.18% | viability increase [3] 2.19% | viability [4] 76.6% | viability [5] 70.3% | inhibition [6] 1.35% | RAM network inhibition [7] 2.72%

CCc1cc(Br)ccc1N1C(=O)C2CC=CCC2C1=O (stereo not drawn)
inactive: growth inhibition [1] -6.14% | growth inhibition [2] -7.71% | viability increase [3] 0.19% | viability [4] 86.5% | viability [5] 94.9% | inhibition [6] 1.2% | RAM network inhibition [7] 0.4%

CC1CCN(C(=O)CSc2nnc(Cc3cccn3C)n2-c2ccc(F)cc2)CC1
inactive: growth inhibition [1] -5.51% | growth inhibition [2] 10.6% | viability increase [3] -0.49% | viability [4] 88.7% | viability [5] 92% | inhibition [6] 1.79% | RAM network inhibition [7] 2.35%

FC(F)(F)c1nnc2ccc(-n3ccnc3)nn12
inactive: growth inhibition [1] -9.92% | growth inhibition [2] -28.6% | viability increase [3] -1.45% | viability [4] 103% | viability [5] 88.4% | inhibition [6] 0.61% | RAM network inhibition [7] 3.79%

Cc1onc(-c2ccccc2)c1C(=O)N1CCN(C/C=C/c2ccccc2)CC1
inactive: growth inhibition [1] -2.69% | growth inhibition [2] 5.24% | viability increase [3] -5.02% | viability [4] 78.9% | viability [5] 75.6% | inhibition [6] 2.72% | RAM network inhibition [7] 3.92%

COc1ccc(NC(=O)C2CCCN2S(=O)(=O)c2ccc3c(c2)CCC(=O)N3)cc1Cl (stereo not drawn)
inactive: growth inhibition [1] -1.44% | growth inhibition [2] -23.7% | viability increase [3] -2.9% | viability [4] 90.8% | viability [5] 87.7% | inhibition [6] 1.18% | RAM network inhibition [7] 1.9%

CCC1(C(=O)O)NC(c2cccc(OC)c2O)C2C(=O)N(c3ccccc3)C(=O)C21 (stereo not drawn)
inactive: growth inhibition [1] -6.47% | growth inhibition [2] 1.83% | viability increase [3] -2.33% | viability [4] 102% | viability [5] 93.8% | inhibition [6] 3.62% | RAM network inhibition [7] 1.14%

O=C(Nc1ccccc1Cl)N1CCN(c2ccccn2)CC1
inactive: growth inhibition [1] -6.09% | growth inhibition [2] -5.88% | viability increase [3] -0.46% | viability [4] 103% | viability [5] 109% | inhibition [6] 1.91% | RAM network inhibition [7] 4.61%

CCCCCn1c(CNC(=O)c2cccs2)nc2ccccc21
inactive: growth inhibition [1] -5.02% | growth inhibition [2] 3.4% | viability increase [3] -2.58% | viability [4] 90.8% | viability [5] 94% | inhibition [6] 0.42% | RAM network inhibition [7] 3.16%

O=C(NCCN1C(=O)C2C3C=CC(C3)C2C1=O)Nc1cccnc1 (stereo not drawn)
inactive: growth inhibition [1] -0.65% | growth inhibition [2] -7.67% | viability increase [3] -1.57% | viability [4] 96.7% | viability [5] 99.7% | inhibition [6] 0.445% | RAM network inhibition [7] 1.17%

COc1ccc(C(=O)N2CCN(c3c(C)cccc3C)CC2)cc1OC
inactive: growth inhibition [1] -19.6% | growth inhibition [2] -4.21% | viability increase [3] 0.4% | viability [4] 80.8% | viability [5] 72% | inhibition [6] 0.89% | RAM network inhibition [7] 1.36%

CCC(C)[C@@H](C(=O)Nc1ccc2c(c1)OCO2)N1Cc2ccccc2C1=O (stereo partly drawn)
inactive: growth inhibition [1] -14.7% | growth inhibition [2] -13.5% | viability increase [3] -2.97% | viability [4] 91.5% | viability [5] 75.1% | inhibition [6] 0.51% | RAM network inhibition [7] 4.42%

CC(=O)Nc1ccccc1NC(=O)C(F)(F)F
inactive: growth inhibition [1] -14.2% | growth inhibition [2] -5% | viability increase [3] -1.16% | viability [4] 101% | viability [5] 108% | inhibition [6] 1.51% | RAM network inhibition [7] 0.88%

Cc1cc(C)n(C(=O)CCCC(=O)n2nc(C)cc2C)n1
inactive: growth inhibition [1] -10.5% | growth inhibition [2] -10.9% | viability increase [3] -1.19% | viability [4] 105% | viability [5] 97.4% | inhibition [6] 1.19% | RAM network inhibition [7] 2.92%

Cc1cc(NS(=O)(=O)c2ccc(NC(=O)c3cnc4scc(C)n4c3=O)cc2)nc(C)n1
inactive: growth inhibition [1] -8.46% | growth inhibition [2] -14.3% | viability increase [3] -2.16% | viability [4] 102% | viability [5] 98.5% | inhibition [6] 1.31% | RAM network inhibition [7] 4.17%

CCS(=O)(=O)NCCc1csc(-c2cccnc2)n1
inactive: growth inhibition [1] -1.29% | growth inhibition [2] -6.54% | viability increase [3] -0.37% | viability [4] 102% | viability [5] 102% | inhibition [6] 2.48% | RAM network inhibition [7] 6.14%

CCCN(CCC)S(=O)(=O)c1ccc(C(=O)N2CCC(=O)c3ccccc32)cc1
inactive: growth inhibition [1] -0.75% | growth inhibition [2] 1.45% | viability increase [3] -5.63% | viability [4] 81.2% | viability [5] 89.7% | inhibition [6] 2.23% | RAM network inhibition [7] 0.93%

CC(C)N1CC(O)=C(c2ccccc2)C1=N
inactive: growth inhibition [1] 2.25% | growth inhibition [2] -15.7% | viability increase [3] -0.1% | viability [4] 96.5% | viability [5] 97.2% | inhibition [6] 0.86% | RAM network inhibition [7] 4.5%

COc1ccc(C2C(C(=O)NC(C)C)c3ccccc3C(=O)N2C)cc1OC (stereo not drawn)
inactive: growth inhibition [1] -12.9% | growth inhibition [2] -13.2% | viability increase [3] -0.58% | viability [4] 105% | viability [5] 101% | inhibition [6] 0.95% | RAM network inhibition [7] 5.34%

O=C(C1CC(c2ccc(F)cc2)=NO1)N1CCc2ccccc2C1 (stereo not drawn)
inactive: growth inhibition [1] 1.34% | growth inhibition [2] -7.89% | viability increase [3] 0.59% | viability [4] 101% | viability [5] 99.5% | inhibition [6] 1.91% | RAM network inhibition [7] 7.63%

Cc1cnc(N)c2c(=O)oc3ccccc3c12
inactive: growth inhibition [1] -0.41% | growth inhibition [2] 24.5% | viability increase [3] -4.45% | viability [4] 103% | viability [5] 92.8% | inhibition [6] 1.61% | RAM network inhibition [7] 1.88%

COc1cccc(N2CCN(C(=O)c3ccc4nc(N5CCCCC5)sc4c3)CC2)c1
inactive: growth inhibition [1] -4.55% | growth inhibition [2] 3.63% | viability increase [3] 0.85% | viability [4] 89.1% | viability [5] 79.2% | inhibition [6] 0.805% | RAM network inhibition [7] 6.67%

CC(=O)c1cccc(NC(=O)c2cnn3ccccc23)c1
inactive: growth inhibition [1] -8.43% | growth inhibition [2] -17.2% | viability increase [3] -2.54% | viability [4] 95.5% | viability [5] 84.4% | inhibition [6] 1.73% | RAM network inhibition [7] 4.75%
